Assay results taken from ChEMBL document CHEMBL6115033, “Discovery of a Pyrazolopyridinone-Based MYC Inhibitor That Selectively Engages Intracellular c-MYC and Disrupts MYC-MAX Heterodimerization” (J Med Chem, 2025).
The source made the active and inactive calls. The calls are words filed in the database; no cut-off is given here.

Experiments:
MDA-MB-468 [1] = test: Antiproliferative activity against human MDA-MB-468 cells assessed as cell viability incubated for 96 hrs by MTT assay; type: functional, cell-based; settings: MDA-MB-468, 96 h
How it was run: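 Adherent cells (2000/well) attached overnight, then exposed to compounds at 0.14–100 µM for 96 h in DMEM with 10% FBS. MTT at 0.5 mg/mL for 4 h in the dark, formazan dissolved in DMSO, absorbance at 570 nm. Compounds were freshly prepared in DMSO, with DMSO below 1%.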

[2] = Antiproliferative activity against human P493-6 cells expressing MYC assessed as inhibition of cell proliferation incubated for 96 hrs by cell titer glo assay; type: functional, cell-based; settings: P493-6, 96 h
How it was run: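 P493-6 cells (3000/well, RPMI) were seeded overnight at 37 °C, then given compounds at final 0.14–100 µM for 96 h. MYC-off cells were pretreated with 0.1 µg/mL tetracycline for 72 h. Read-out was CellTiter-Glo luminescence after equilibration to room temperature. IC50 was determined in high-MYC and MYC-off cells.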

P493-6 [3] = test: Antiproliferative activity against tetracycline-treated human P493-6 cells expressing MYC assessed as inhibition of cell proliferation at 25 uM incubated for 96 hrs by cell titer glo assay; type: functional, cell-based
How it was run: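 P493-6 cells, either untreated (high MYC) or MYC-off after 0.1 µg/mL tetracycline for 72 h, were exposed to 25 µM for 96 h. Read-out was % survival by CellTiter-Glo luminescence. Mean ± SD, n = 6, unpaired t-test.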

[4] = biological target: T1, c-Myc/c-Max (Homo sapiens) (UniProt P01106+P61244); test: Disruption of MYC-MAX heterodimerization in human P493-6 cells incubated for 12 hrs; type: cell-based
How it was run: (§1)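 Cells were given 25 µM or DMSO for 0, 3, 5 and 12 h. Cytoplasmic and nuclear lysate fractions were pooled. 2 mg protein was immunoprecipitated with MYC antibody overnight, then protein A/G beads for 4 h at 4 °C. Bound MAX was detected by western blot and quantified relative to MYC; MAX input was also measured.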

[5] = biological target: T1, c-Myc/c-Max (Homo sapiens); test: Disruption of MYC-MAX heterodimerization in human MDA-MB-468 cells incubated for 12 hrs; type: cell-based; how it was run: as §1
P493-6 [6] = test: Downregulation of MYC level in human P493-6 cells measured at 20 to 60 mins by Western blot analysis; type: functional, cell-based; settings: time 20-60 min
How it was run: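 Cells were pretreated with 25 µM or DMSO for 3 h, then given 50 µg/mL cycloheximide for the indicated times. MYC was measured by western blot, and half-life came from a one-phase exponential decay fit.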

MDA-MB-468 [7] = test: Downregulation of CDK2 mRNA expression in human MDA-MB-468 cells at 25 uM incubated for 12 hrs by qRT-PCR analysis; type: functional, cell-based
How it was run: (§2)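 Cells (500,000/well) were cultured with or without 25 µM for the indicated time. Total RNA was extracted with TRIzol and reverse-transcribed. qPCR used SYBR green with target-gene primers, reported as ΔΔCT.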

MDA-MB-468 [8] = test: Downregulation of CDC25A mRNA expression in human MDA-MB-468 cells at 25 uM incubated for 12 hrs by qRT-PCR analysis; type: functional, cell-based; how it was run: as §2
MDA-MB-468 [9] = test: Downregulation of SKP2 mRNA expression in human MDA-MB-468 cells at 25 uM incubated for 12 hrs by qRT-PCR analysis; type: functional, cell-based; how it was run: as §2
P493-6 [10] = test: Downregulation of CCNA2 mRNA expression in human P493-6 cells at 25 uM incubated for 12 hrs by qRT-PCR analysis; type: functional, cell-based; how it was run: as §2
P493-6 [11] = test: Downregulation of CDK2 mRNA expression in human P493-6 cells at 25 uM incubated for 12 hrs by qRT-PCR analysis; type: functional, cell-based; how it was run: as §2
P493-6 [12] = test: Downregulation of E2F2 mRNA expression in human P493-6 cells at 25 uM incubated for 12 hrs by qRT-PCR analysis; type: functional, cell-based; how it was run: as §2
MDA-MB-468 [13] = test: Downregulation of CCNA2 mRNA expression in human MDA-MB-468 cells at 25 uM incubated at 48 hrs by qRT-PCR analysis; type: functional, cell-based; how it was run: as §2
MDA-MB-468 [14] = test: Downregulation of CDK2 mRNA expression in human MDA-MB-468 cells at 25 uM incubated at 48 hrs by qRT-PCR analysis; type: functional, cell-based; how it was run: as §2
MDA-MB-468 [15] = test: Downregulation of CDC25C mRNA expression in human MDA-MB-468 cells at 25 uM incubated at 48 hrs by qRT-PCR analysis; type: functional, cell-based; how it was run: as §2
MDA-MB-468 [16] = test: Downregulation of E2F2 mRNA expression in human MDA-MB-468 cells at 25 uM incubated at 48 hrs by qRT-PCR analysis; type: functional, cell-based; how it was run: as §2
MDA-MB-468 [17] = test: Downregulation of SKP2 mRNA expression in human MDA-MB-468 cells at 25 uM incubated at 48 hrs by qRT-PCR analysis; type: functional, cell-based; how it was run: as §2
[18] = Induction of apoptosis in human P493-6 cells assessed as viable cells at 25 uM incubated for 24 hrs by Annexin V/PI staining based flow cytometry analysis (reference value: 90.8%); type: functional; settings: read-out: Activity
[19] = Induction of apoptosis in human P493-6 cells assessed as viable cells at 50 uM incubated for 24 hrs by Annexin V/PI staining based flow cytometry analysis (reference value: 90.8%); type: functional; settings: read-out: Activity
MDA-MB-468 [20] = test: Induction of apoptosis in human MDA-MB-468 cells cultured as 3D spheroids assessed as inhibition of cell growth incubated for 5 days; type: functional, cell-based; settings: time 5.0 day
How it was run: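 Cells plated at 4000 per well in low-attachment 24-well plates and grown in Mammocult medium for 48 h to form mammospheres. Spheres then exposed to 25 uM compound for 5 days, with untreated control wells. Read-out was imaging of the mammospheres formed.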

MDA-MB-468 [21] = test: Antitumor activity against human MDA-MB-468 cells xenografted in mouse assessed as tumor growth inhibition at 10 mg/kg, po measured at 14 to 26 days by elliptical measurement method based caliper analysis; type: functional, organism-based; settings: time 14-26 day
P493-6 [22] = test: Induction of apoptosis in human P493-6 cells assessed as effect on PARP level at 50 uM incubated for 24 hrs
MDA-MB-468 [23] = test: Induction of apoptosis in human MDA-MB-468 cells assessed as effect on PARP level at 50 uM incubated for 24 hrs
P493-6 [24] = test: Induction of apoptosis in human P493-6 cells assessed as effect on cleaved PARP level at 50 uM incubated for 24 hrs
[25] = biological target: T1, c-Myc/c-Max (Homo sapiens); test: Disruption of MYC-MAX interaction in human MDA-MB-468 cells at 25 uM incubated for 12 hrs by proximity ligation assay
[26] = biological target: Myc proto-oncogene protein (Homo sapiens) (UniProt P01106); test: Binding affinity to MYC in human P493-6 cells assessed as thermal stabilization by measuring melting temperature at 25 uM measured for 2 hrs by CETSA analysis
MDA-MB-468 [27] = test: Antitumor activity against human MDA-MB-468 cells xenografted in mouse assessed as reduction in Ki67 expression at 10 mg/kg, sc measured at 14 to 26 days by IHC analysis; settings: time 14-26 day

T1 sequence (P01106 whole entry): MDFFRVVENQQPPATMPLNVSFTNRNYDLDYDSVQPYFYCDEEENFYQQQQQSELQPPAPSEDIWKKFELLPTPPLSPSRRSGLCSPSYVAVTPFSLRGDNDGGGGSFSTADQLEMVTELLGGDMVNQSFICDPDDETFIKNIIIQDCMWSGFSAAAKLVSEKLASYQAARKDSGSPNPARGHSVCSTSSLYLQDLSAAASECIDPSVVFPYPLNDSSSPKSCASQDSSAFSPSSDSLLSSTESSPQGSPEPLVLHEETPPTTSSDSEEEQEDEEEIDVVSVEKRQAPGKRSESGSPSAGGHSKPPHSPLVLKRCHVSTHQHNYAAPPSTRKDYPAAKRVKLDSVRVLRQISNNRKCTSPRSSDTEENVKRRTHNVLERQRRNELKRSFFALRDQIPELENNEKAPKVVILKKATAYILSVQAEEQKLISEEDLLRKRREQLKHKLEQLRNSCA
T1 sequence (P61244 2-160 partner limits assumed): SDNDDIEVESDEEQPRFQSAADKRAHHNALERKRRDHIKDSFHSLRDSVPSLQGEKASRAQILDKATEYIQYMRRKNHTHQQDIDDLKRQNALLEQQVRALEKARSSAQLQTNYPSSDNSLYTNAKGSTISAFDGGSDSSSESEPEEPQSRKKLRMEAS
Myc proto-oncogene protein (Homo sapiens), sequence (P01106 whole entry): as the sequence (P01106 whole entry) above

Q: Which IC50 (MDA-MB-468 [1]) does the source give for `N#Cc1cc2c(-c3ccc(Cl)cc3)nn(-c3ccccc3)c2[nH]c1=O` here?
A: 13.5 µM

Q: What about the IC50 [2] of the same compound?
A: 15.2 µM

Q: And the Activity (P493-6 [3])?
A: Active

Q: What about the Activity [4] of the same compound?
A: Active

Q: And the Activity [5]?
A: Active

Q: And the Activity (P493-6 [6])?
A: Active

Q: What about the Activity (MDA-MB-468 [7]) of the same compound?
A: Active

Q: What about the Activity (MDA-MB-468 [8]) of the same compound?
A: Active

Q: And the Activity (MDA-MB-468 [9])?
A: Active

Q: What about the Activity (P493-6 [10]) of the same compound?
A: Active

Q: And the Activity (P493-6 [11])?
A: Active

Q: What about the Activity (P493-6 [12]) of the same compound?
A: Active

Q: What about the Activity (MDA-MB-468 [13]) of the same compound?
A: Active

Q: What about the Activity (MDA-MB-468 [14]) of the same compound?
A: Active

Q: And the Activity (MDA-MB-468 [15])?
A: Active

Q: And the Activity (MDA-MB-468 [16])?
A: Active

Q: And the Activity (MDA-MB-468 [17])?
A: Active

Q: And the viability at 25 µM [18]?
A: 85.5%

Q: What about the viability at 50 µM [19] of the same compound?
A: 77.2%

Q: And the Activity (MDA-MB-468 [20])?
A: Active

Q: What about the TGI (MDA-MB-468 [21]) of the same compound?
A: Active

Q: What about the Activity (P493-6 [22]) of the same compound?
A: Active

Q: What about the Activity (MDA-MB-468 [23]) of the same compound?
A: Active

Q: And the Activity (P493-6 [24])?
A: Active

Q: What about the Activity [25] of the same compound?
A: Active

Q: And the Tm [26]?
A: 35 °C

Q: And the Activity (MDA-MB-468 [27])?
A: Active
